IDH1 mut inh: inhibitors of human IDH1 R132H. IDH1 R132H reductase, diaphorase/resazurin fluorescence, 60 min. inhibition, % at 10 µM. 0.18% of 70,000 active. AID 624101; in the data active = inhibition above about 34%; inconclusive = no clear call, values can overlap the other calls; inactive = below about 11%
Target sequence (O75874 whole entry R132H): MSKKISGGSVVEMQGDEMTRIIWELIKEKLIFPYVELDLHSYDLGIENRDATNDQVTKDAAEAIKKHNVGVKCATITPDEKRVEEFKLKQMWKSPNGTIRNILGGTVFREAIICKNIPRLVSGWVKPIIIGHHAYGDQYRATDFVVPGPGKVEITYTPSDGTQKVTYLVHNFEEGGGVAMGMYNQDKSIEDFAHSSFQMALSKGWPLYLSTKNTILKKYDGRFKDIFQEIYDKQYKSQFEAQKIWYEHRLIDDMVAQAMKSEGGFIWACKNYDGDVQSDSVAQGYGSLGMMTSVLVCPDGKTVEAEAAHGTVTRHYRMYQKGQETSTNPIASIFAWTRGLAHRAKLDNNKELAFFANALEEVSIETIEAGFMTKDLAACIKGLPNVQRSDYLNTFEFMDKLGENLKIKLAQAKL
T cruzi growth-1: T. cruzi proliferation inhibition; inhibition, % at 8.34 µM; 5.9% of 77,000 active; T. cruzi beta-gal in NIH3T3, GalScreen luminescence, 90 h; AID 624255;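 active = mean inhibition above about 93%, with at least 55% of replicates each passing it, limit read from the data, passing the limit was not always enough; inconclusive = only one of those two conditions holds; inactive = neither condition holds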
KDM4C inh: inhibitors of human demethylase GASC-1 KDM4C | GST-KDM4C 2-372, H3K9me3 peptide, LANCE TR-FRET | inhibition, % at 12.5 µM | 0.15% of 96,000 active;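 active = mean replicate inhibition above about 25%, with at least 55% of replicates also reaching it, limit read from the data, passing the limit was not always enough; inconclusive = only one of those two conditions met; inactive = neither condition met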
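Material: GST-tagged GASC-1 (JMJD2C) catalytic fragment, aa 2-372 / Quantity: enzyme final amount 10 nM / Medium: HEPES buffer, pH 7.5, plus ascorbate / Doses: one test concentration per compound / Incubation: 30 min reaction, 60 min detection, RT / Measured by: LANCE TR-FRET / Read-out: inhibition from TR-FRET ratio decrease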
Pf Dd2 growth: P. falciparum Dd2 growth inhibition | SYBR Green, 72 h; hits give low values | activity change, % at 10 µM | 2.3% of 94,000 active | AID 1159554; in the data active = activity change below about -80%; inconclusive = no clear call, values can overlap the other calls
T cruzi growth-2: blocks T. cruzi growth in NIH3T3 host cells; AID 651739; T. cruzi beta-gal in NIH3T3, GalScreen luminescence, 90 h; shares compounds with T cruzi growth-1; 72% of 5,600 active; inhibition, % at 8.35 µM;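 active = mean replicate inhibition above about 95% and at least 55% of replicates individually reaching it, limit read from the data; inconclusive = only one of the two criteria is met; inactive = neither criterion is met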
T cruzi growth-3: inhibitors of T. cruzi proliferation. T. cruzi beta-gal in NIH3T3, GalScreen luminescence, 90 h. inhibition, % at 2.09 µM. 21% of 5,600 active. shares compounds with T cruzi growth-1;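 active = mean inhibition above about 95%, with at least 55% of replicates also reaching it, limit read from the data; inconclusive = meets just one of the two conditions; inactive = meets neither condition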
3T3 cytotox: NIH/3T3 (mouse) viability loss; shares compounds with T cruzi growth-1; NIH/3T3 viability, CellTiter-Glo ATP luminescence, 90 h; cytotoxicity (signal decrease), % at 8.35 µM; 14% of 5,600 active;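 active = mean signal decrease across replicates above about 35% based on untreated-well scatter, with enough replicates individually passing, limit read from the data; inconclusive = no rule stated though some were filed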
NIH3T3 tox 2: NIH/3T3 (mouse) viability loss | NIH/3T3 viability, CellTiter-Glo ATP luminescence, 90 h | AID 651744 | inhibition, % at 24.9 µM | shares compounds with T cruzi growth-1 | 56% of 5,600 active;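 active = mean loss of cell viability signal at or above a set limit, and enough replicates individually reaching it; inconclusive = meets only the mean limit or only the replicate share; inactive = meets neither condition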
Hits are given with their value; 0 = inactive; ? = inconclusive; - = not tested or not shown. Rows were chosen to be rich in hits. Some 5.8% of all compounds tested hit in one or more screens of this group.

SMILES	IDH1 mut inh	T cruzi growth-1	KDM4C inh	Pf Dd2 growth	T cruzi growth-2	T cruzi growth-3	3T3 cytotox	NIH3T3 tox 2
O=C(Cc1ccccc1)N1CC[C@H]2[C@H](CO)Nc3ccc(-c4ccccc4)cc3[C@H]21	-	?	0	0	104.8	0	0	0
CCC(=O)N1CCCCN2[C@@H](CO)[C@H](c3ccc(-c4cccc(C(=O)N(C)C)c4)cc3)[C@@H]2C1	-	99.7	0	0	96.4	0	0	0
O=S(=O)(c1ccccc1)N1CCCCN2[C@H](CO)[C@@H](c3ccc(C#Cc4cccnc4)cc3)[C@H]2C1	-	?	-	0	110	0	0	79
O=C(c1ccccc1F)N1CC[C@@H]2[C@H](CO)Nc3ccc(C#Cc4ccc(F)cc4)cc3[C@@H]21	-	0	0	0	-	-	-	-
COc1ccccc1C#Cc1ccc([C@H]2[C@@H](CO)N3CCCCN(C(=O)C4CCCC4)C[C@@H]23)cc1	-	118	-	0	101	105	?	71
CCCC#Cc1ccc2c(c1)O[C@H](CN(C)C(=O)c1ccccc1F)[C@@H](C)CN([C@@H](C)CO)S2(=O)=O	0	0	0	0	-	-	-	-
O=C(c1ccc(F)cc1)N1CC[C@H]2[C@H](CO)Nc3ccc(-c4ccccc4F)cc3[C@H]21	-	0	0	0	-	-	-	-
O=C(C1CCC1)N1CC[C@@H]2[C@H]1c1cc(-c3cccc(F)c3)ccc1N[C@@H]2CO	-	101	0	0	105	109	0	74
CCC(=O)Nc1cccc(NC(=O)COc2cc(Cl)c(Cl)cc2Cl)c1	0	-	-	-	-	-	-	-
COc1ccc2c3c([nH]c2c1)[C@@H](CO)N(Cc1nccs1)CC31CCN(Cc2ccncc2)CC1	-	-	0	0	-	-	-	-
C[C@@H]1CN([C@H](C)CO)C(=O)c2cc(C#Cc3ccccc3F)cnc2O[C@H]1CN(C)S(=O)(=O)c1ccccc1	0	126	0	0	109	0	?	35
Cc1ccc(S(=O)(=O)N(C)C[C@H]2OCCCC[C@H](C)Oc3ccc(NS(=O)(=O)c4ccccc4)cc3C(=O)N([C@H](C)CO)C[C@H]2C)cc1	-	?	0	0	-	-	-	-
C[C@@H]1CN([C@H](C)CO)C(=O)c2cccc(NC(=O)Nc3ccc(C(F)(F)F)cc3)c2O[C@H]1CN(C)Cc1ccc(Cl)c(Cl)c1	-	?	0	0	99	108	0	105
C[C@@H]1CCCCO[C@@H](CN(C)S(=O)(=O)c2cccs2)[C@H](C)CN([C@H](C)CO)C(=O)c2cc(NC(=O)Nc3ccc(F)cc3)ccc2O1	-	?	0	0	108	0	0	0
O=C(Nc1cc(Cl)cc(Cl)c1)N[C@H]1CC[C@H](CCNS(=O)(=O)c2cccc(F)c2)O[C@H]1CO	0	176	0	0	104	0	0	57
C[C@H]1CN([C@@H](C)CO)S(=O)(=O)c2ccc(C#CC3CC3)cc2O[C@@H]1CN(C)CC1CCOCC1	0	?	0	0	103	0	0	99
COc1c(C)c(OCC=C(C)C)cc(CO)c1CO	0	-	-	-	-	-	-	-
COc1ccc(S(=O)(=O)Nc2ccc3c(c2)C(=O)N([C@@H](C)CO)C[C@@H](C)[C@H](CN(C)Cc2ccc4c(c2)OCO4)OCCCC[C@H](C)O3)cc1	0	100.0	0	0	109.4	0	0	65.5
Cc1ccc(S(=O)(=O)N(C)C[C@@H]2OCCCC[C@@H](C)Oc3ccc(NS(=O)(=O)c4cccs4)cc3C(=O)N([C@@H](C)CO)C[C@@H]2C)cc1	-	103	0	0	104	0	0	0
O=C(NO)c1ccc(C(=O)N/N=C/c2ccc(-n3ccnc3)cc2)cc1	0	-	-	-	-	-	-	-
CC=Cc1ccc2n(c1=O)C[C@H]1[C@H](CO)[C@@H](C(=O)Nc3ccc(-c4ccccc4)cc3)N(C)[C@@H]21 (mixture of isomers)	-	0	0	-	-	-	-	-
C[C@@H]1CN([C@H](C)CO)C(=O)c2cccc(NC(=O)Nc3ccc(C(F)(F)F)cc3)c2O[C@@H]1CN(C)S(=O)(=O)c1ccc(Cl)cc1	0	108	-	0	103	107	0	105
Cn1cnc(S(=O)(=O)N2CCCCN3[C@H](C2)[C@@H](c2ccc(-c4ccc(F)cc4)cc2)[C@@H]3CO)c1	-	0	0	0	-	-	-	-
C[C@@H]1CN([C@H](C)CO)S(=O)(=O)c2ccc(-c3ccccc3)cc2O[C@H]1CN(C)Cc1cccnc1	-	91.9	0	0	0	0	59.1	100.9
O=C(Nc1ccccc1F)N1CCCCN2[C@H](C1)[C@H](c1ccc(-c3cccnc3)cc1)[C@@H]2CO	-	104	0	0	?	0	0	0
SMILES	IDH1 mut inh	T cruzi growth-1	KDM4C inh	Pf Dd2 growth	T cruzi growth-2	T cruzi growth-3	3T3 cytotox	NIH3T3 tox 2
Cc1ccc(S(=O)(=O)N(C)C[C@@H]2OCCCC[C@H](C)Oc3ccc(NS(=O)(=O)c4ccc(Cl)cc4)cc3C(=O)N([C@H](C)CO)C[C@H]2C)cc1	0	0	0	0	-	-	-	-
C[C@@H]1CCCCO[C@@H](CN(C)CC2CCCCC2)[C@@H](C)CN([C@@H](C)CO)C(=O)c2cc(NC(=O)Nc3ccc(C(F)(F)F)cc3)ccc2O1	-	99.4	-	0	?	111.8	122.5	102.9
Nc1ncnc(NCCCN2CCOCC2)c1[N+](=O)[O-]	0	-	-	-	-	-	-	-
CCOC(=O)CSc1n[nH]c(-c2ccc(Cl)cc2)n1	0	-	-	-	-	-	-	-
CCN1[C@H](C(=O)N(C)C)[C@@H](CO)[C@@H]2Cn3c(ccc(-c4cccc(C(=O)N(C)C)c4)c3=O)[C@@H]21	-	100	0	-	0	0	0	0
COc1ccc(NC(=O)Nc2ccc3c(c2)C(=O)N([C@H](C)CO)C[C@H](C)[C@@H](CN(C)S(=O)(=O)c2ccc(C)cc2)OCCCC[C@H](C)O3)cc1	0	0	0	0	-	-	-	-
CO[C@H]1CN(C)C(=O)c2ccc(NC(=O)C3CC3)cc2OC[C@H](C)N(C(=O)c2cccnc2)C[C@H]1C	0	0	0	0	-	-	-	-
O=C([C@@H]1[C@@H](CO)[C@@H]2Cn3c(cccc3=O)[C@H]1N2CC1CC1)N1CCc2ccccc2C1	-	121	0	-	0	0	0	0
COc1cc(OC)c(NC(=O)CCCN2C(=O)c3ccccc3C2=O)cc1Cl	0	-	-	-	-	-	-	-
COc1ccc(S(=O)(=O)N2C[C@H](O)COC[C@H]3O[C@@H](CC(=O)N[C@H]4CCN(Cc5ccccc5)C4)CC[C@@H]32)cc1	-	?	0	-	0	0	0	0
C[C@H]1CCCCO[C@@H](CN(C)S(=O)(=O)c2ccc(F)cc2)[C@@H](C)CN([C@@H](C)CO)C(=O)c2cc(NS(=O)(=O)c3ccc(F)cc3)ccc2O1	0	119	0	0	105	0	0	0
C[C@H](O)C#Cc1ccc([C@@H]2[C@@H](CO)N3CCCCN(S(=O)(=O)Cc4ccccc4)C[C@@H]23)cc1	-	0	0	0	-	-	-	-
CC(C)c1ccc(OCC(=O)Nc2ccc(Br)cc2C(=O)O)cc1	0	-	-	-	-	-	-	-
C[C@@H]1CCCCO[C@H](CN(C)Cc2ccc(C(F)(F)F)cc2)[C@H](C)CN([C@H](C)CO)C(=O)c2cc(NC(=O)Nc3cccc4ccccc34)ccc2O1	0	?	0	0	105.4	116.8	0	0
O=S(=O)(c1ccc(F)cc1)N1CCCCN2[C@H](CO)[C@@H](c3ccc(-c4ccccc4F)cc3)[C@H]2C1	-	0	-	0	-	-	-	-

From PubChem
